Values joined by “and” are separate entries in the source; they are usually repeats but may differ in a detail not shown here. Identical values can stand only once.
Legend:
[1] = tested on: Rattus norvegicus; test: Change in respiratory frequency after iv administration of 100 ug/Kg in anesthetized rats; assay type: functional
Summary of the method: (§1)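 Male Wistar rats (299 ± 3 g) were anesthetized with ethylurethane ip, tracheally cannulated and breathing spontaneously, at 37 °C, and stabilized for 60 min. Doses of 50-3200 µg/kg (ratio 2.0) in saline were injected by femoral vein, 50 µL each. Recordings: femoral arterial BP, electromagnetic abdominal-aortic flow, SV from integrated pulsatile flow, polygraphic RF. Peak changes, mean ± SE, n = 12 (n = 7 at 3200).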

[2] = tested on: Rattus norvegicus; test: Change in mean aortic flow after iv administration of 200 ug/Kgin anesthetized rats; assay type: functional; summary of the method: as §1
[3] = tested on: Rattus norvegicus; test: Change in diastolic blood pressure after iv administration of 800 ug/Kg compound (treatment with reserpine(5 mg/kg/day for 2 days, ip)in anesthetized rats; assay type: functional, Artery
Summary of the method: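 In anesthetized male Wistar rats, responses to iv compound (200–1600 µg/kg, ratio 2.0) were measured alone and under three pretreatments: continuous iv papaverine infusion (1 mg/kg/min), ip reserpine (5 mg/kg/day for 2 days), or iv hexamethonium (5 mg/kg). Peak changes are given as mean ± SE, n = 6 per group; p < 0.05 versus control.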

[4] = tested on: Rattus norvegicus; test: Change in stroke volume after iv administration of 50 ug/Kg in anesthetized rats; assay type: functional; summary of the method: as §1
[5] = tested on: Rattus norvegicus; test: Change in mean aortic flow after iv administration of 1600 ug/Kg in anesthetized rats; assay type: functional; summary of the method: as §1
[6] = tested on: Rattus norvegicus; test: Change in systolic blood pressure after iv administration of 1600 ug/Kg in the presence of adrenaline (agonist) in anesthetized rats; assay type: functional, Artery
[7] = tested on: Rattus norvegicus; test: Change in systolic blood pressure after iv administration of 1600 ug/Kg compound (treatment with papaverine(1 mg/Kg/min, iv)in anesthetized rats; assay type: functional, Artery
Summary of the method: (§2)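 Urethane-anesthetized male Wistar rats, 6 per group, received iv doses of 200-1600 µg/kg (ratio 2.0) given alone or under a pretreatment. Pretreatments were continuous iv papaverine infusion (1 mg/kg/min), reserpine 5 mg/kg/day ip for 2 days, or hexamethonium 5 mg/kg iv. Peak changes in femoral arterial BP and HR were recorded; values are mean ± SE.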

[8] = tested on: Rattus norvegicus; test: Change in systolic blood pressure after iv administration of 400 ug/Kg in the presence of adrenaline (agonist) in anesthetized rats; assay type: functional, Artery
Summary of the method: (§3)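 Anesthetized male Wistar rats, two groups of 8, received 400 or 1600 µg/kg iv. Before and after this dose, iv agonist challenges were given: noradrenaline 1 µg/kg, adrenaline, acetylcholine 2.50 µg/kg, or isoprenaline. Systolic/diastolic BP, heart rate and dP/dt responses were recorded before (control) and after dosing; significance was set at p < 0.05 versus control.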

[9] = tested on: Rattus norvegicus; test: Change in respiratory frequency after iv administration of 3200 ug/Kg in anesthetized rats; assay type: functional; summary of the method: as §1
[10] = tested on: Rattus norvegicus; test: Maximum rate of rise of the left ventricular isovolumetric pressure was measured after iv administration of 1600 ug/Kg in the presence of acetylcholine (agonist) in anesthetized rats; assay type: functional, Heart left ventricle; summary of the method: as §3
[11] = tested on: Rattus norvegicus; test: Change in stroke volume after iv administration of 50 ug/Kgg in anesthetized rats; assay type: functional; summary of the method: as §1
[12] = tested on: Rattus norvegicus; test: Change in heart rate after iv administration of 400 ug/kg compound (treatment with hexamethonium (5 mg/kg, iv))in anesthetized rats; assay type: functional; summary of the method: as §2
[13] = tested on: Rattus norvegicus; test: Change in heart rate after iv administration of 1600 ug/Kg in the presence of noradrenaline (agonist) in anesthetized rats; assay type: functional
Summary of the method: (§4)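 Urethane-anesthetized male Wistar rats (16 rats, two equal groups) received 400 or 1600 µg/kg compound iv. Cardiovascular responses to iv agonist boluses (noradrenaline 1 µg/kg, acetylcholine 2.50 µg/kg, adrenaline, isoprenaline) were measured before and after compound dosing. Peak responses are given as mean ± SE; p < 0.05 versus control mean.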

[14] = tested on: Rattus norvegicus; test: Change in systolic blood pressure after iv administration of 1600 ug/Kg in the presence of acetylcholine (agonist) in anesthetized rats; assay type: functional, Artery
[15] = tested on: Rattus norvegicus; test: Maximum rate of rise of the left ventricular isovolumetric pressure was measured after iv administration of 400 ug/Kg in anesthetized rats; assay type: functional, Heart left ventricle
Summary of the method: (§5)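 Urethane-anesthetized (10% w/v, […] ip in saline) adult male Wistar rats, trachea cannulated, breathing spontaneously, 37 °C. Femoral artery catheter for blood pressure, femoral vein for dosing. Sequential iv doses 50–3200 µg/kg (ratio 2.0) in saline, each given after parameters returned to baseline. Peak changes recorded; means ± SE, n = 12 (n = 7 at 3200 µg/kg).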

[16] = tested on: Rattus norvegicus; test: Maximum rate of rise of the left ventricular isovolumetric pressure was measured after iv administration of 800 ug/Kg in anesthetized rats; assay type: functional, Heart left ventricle; summary of the method: as §5
[17] = tested on: Rattus norvegicus; test: Change in systolic blood pressure after iv administration of 100 ug/Kg in anesthetized rats; assay type: functional, Artery; summary of the method: as §1
[18] = tested on: Rattus norvegicus; test: Change in diastolic blood pressure after iv administration of 4.12 uM/kg in anesthetized rats; assay type: functional, Artery
[19] = tested on: Rattus norvegicus; test: Change in systolic blood pressure after iv administration of 400 ug/Kg in the presence of acetylcholine (agonist) in anesthetized rats; assay type: functional, Artery; summary of the method: as §3
[20] = tested on: Rattus norvegicus; test: Change in stroke volume after iv administration of 200 ug/Kg in anesthetized rats; assay type: functional; summary of the method: as §1
[21] = tested on: Rattus norvegicus; test: Change in heart rate after iv administration of 400 ug/Kg in the presence of isoprenaline (agonist) in anesthetized rats; assay type: functional; summary of the method: as §4
[22] = tested on: Rattus norvegicus; test: Change in systolic blood pressure after iv administration of 400 ug/Kg in the presence of noradrenaline (agonist) in anesthetized rats; assay type: functional, Artery; summary of the method: as §3
[23] = tested on: Rattus norvegicus; test: Change in heart rate after iv administration of 1600 ug/Kg in the presence of adrenaline (agonist) in anesthetized rats; assay type: functional; summary of the method: as §4
[24] = tested on: Rattus norvegicus; test: Change in systolic blood pressure after iv administration of 400 ug/Kg in the presence of isoprenaline (agonist) in anesthetized rats; assay type: functional, Artery; summary of the method: as §3
[25] = tested on: Rattus norvegicus; test: Change in systolic blood pressure after iv administration of 200 ug/Kg in anesthetized rats; assay type: functional, Artery; summary of the method: as §1
[26] = tested on: Rattus norvegicus; test: Change in heart rate after iv administration of 3200 ug/Kg in anesthetized rats; assay type: functional
Summary of the method: (§6)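 Adult male Wistar rats under ip ethylurethane (10% w/v in saline, 1 mL/kg) with tracheal cannula and spontaneous breathing, kept at 37 °C. Arterial BP was recorded by femoral artery catheter; compound in saline (50 µL) was given via femoral vein at 50–3200 µg/kg, ratio 2.0. Peak change is given as mean ± SE, n = 12 (n = 7 at 3200 µg/kg).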

[27] = tested on: Rattus norvegicus; test: Change in heart rate after iv administration of 200 ug/Kg in anesthetized rats; assay type: functional; summary of the method: as §6
[28] = tested on: Rattus norvegicus; test: Change in mean aortic flow after iv administration of 400 ug/Kg in anesthetized rats; assay type: functional; summary of the method: as §1
[29] = tested on: Rattus norvegicus; test: Change in respiratory frequency after iv administration of 50 ug/Kg in anesthetized rats; assay type: functional; summary of the method: as §1
[30] = tested on: Rattus norvegicus; test: Change in mean aortic flow after iv administration of 100 ug/Kg in anesthetized rats; assay type: functional; summary of the method: as §1

COc1ccc(C2C(c3ccc(OC)c(OC)c3)[C@H](C(=O)NCCCC/N=C(\N)NCC=C(C)C)[C@@H]2C(=O)NCCCC/N=C(\N)NCC=C(C)C)cc1OC (some centres undefined) [CARACASANDIAMIDE]
Change in respiratory frequency [1]: 6 beats min-1 and 6% | Mean aortic flow [2]: -14 mL/min | BP [3]: -12 mmHg | Change in stroke volume [4]: 36% | Change in mean aortic flow [5]: -49% | Mean aortic flow [5]: -36 mL/min | BP [6]: 14 mmHg | BP [7]: -33 mmHg | BP [8]: 21 mmHg | Change in respiratory frequency [9]: -67 beats min-1 and -70% | dP/dt [10]: -6821 mmHg s-1 | Stroke volume [11]: 73 µL | Heart rate [12]: -46 beats min-1 | Heart rate [13]: 13 beats min-1 | BP [14]: -38 mmHg | Change in dP/dt [15]: 43% | dP/dt [15]: 2615 mmHg s-1 | Change in dP/dt [16]: 54% | dP/dt [16]: 3282 mmHg s-1 | BP [17]: 12 mmHg | Change in BP [17]: 12% | BP [18]: -47 mmHg | BP [19]: -27 mmHg | Change in stroke volume [20]: 11% | Stroke volume [20]: 23 µL | Heart rate [21]: 69 beats min-1 | BP [22]: 31 mmHg | Heart rate [23]: 7 beats min-1 | BP [24]: -36 mmHg | BP [25]: -14 mmHg | Change in BP [25]: -13% | Change in heart rate [26]: -11% | Heart rate [26]: -41 beats min-1 | Change in heart rate [27]: -4% | Heart rate [27]: -13 beats min-1 | Mean aortic flow [28]: -14 mL/min | Change in respiratory frequency [29]: 5 beats min-1 and 5% | Change in mean aortic flow [30]: 15% | Mean aortic flow [30]: 11 mL/min

— ChEMBL document CHEMBL1132342, “Novel hypotensive agents from Verbesina caracasana. 6. Synthesis and pharmacology of caracasandiamide” (1999)
